Data as given in ChEMBL document CHEMBL1138071, “Design and synthesis of noncompetitive metabotropic glutamate receptor subtype 5 antagonists” (Bioorg Med Chem Lett, 2006).
Calls of active or inactive are those of the source. The rule behind the calls is not given here.

How the values were obtained:
[1] = target: Metabotropic glutamate receptor 5 (Rattus norvegicus, UniProt P31424); assay: Inhibition of [3H]MPEP binding to mGluR5 in rat brain membrane; format: cell membranes
Procedure, shortened: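 Rat brain membranes spun twice at 30,000g for 10 min, resuspended in ice-cold 50 mM Tris–HCl pH 7.0 with 1% BSA. Displacement by 10 drug concentrations run three times. Incubated 2.5 h at 4 °C to steady state, then filtered over PEI-presoaked glass-fibre filters.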

[2] = target: Metabotropic glutamate receptor 5 (Rattus norvegicus) (UniProt P31424); assay: Inhibition of [3H]MPEP binding to mGluR5 in rat brain membrane at 100 uM; format: cell membranes
Chain of Metabotropic glutamate receptor 5 (Rattus norvegicus) (P31424 21-1203 limits assumed): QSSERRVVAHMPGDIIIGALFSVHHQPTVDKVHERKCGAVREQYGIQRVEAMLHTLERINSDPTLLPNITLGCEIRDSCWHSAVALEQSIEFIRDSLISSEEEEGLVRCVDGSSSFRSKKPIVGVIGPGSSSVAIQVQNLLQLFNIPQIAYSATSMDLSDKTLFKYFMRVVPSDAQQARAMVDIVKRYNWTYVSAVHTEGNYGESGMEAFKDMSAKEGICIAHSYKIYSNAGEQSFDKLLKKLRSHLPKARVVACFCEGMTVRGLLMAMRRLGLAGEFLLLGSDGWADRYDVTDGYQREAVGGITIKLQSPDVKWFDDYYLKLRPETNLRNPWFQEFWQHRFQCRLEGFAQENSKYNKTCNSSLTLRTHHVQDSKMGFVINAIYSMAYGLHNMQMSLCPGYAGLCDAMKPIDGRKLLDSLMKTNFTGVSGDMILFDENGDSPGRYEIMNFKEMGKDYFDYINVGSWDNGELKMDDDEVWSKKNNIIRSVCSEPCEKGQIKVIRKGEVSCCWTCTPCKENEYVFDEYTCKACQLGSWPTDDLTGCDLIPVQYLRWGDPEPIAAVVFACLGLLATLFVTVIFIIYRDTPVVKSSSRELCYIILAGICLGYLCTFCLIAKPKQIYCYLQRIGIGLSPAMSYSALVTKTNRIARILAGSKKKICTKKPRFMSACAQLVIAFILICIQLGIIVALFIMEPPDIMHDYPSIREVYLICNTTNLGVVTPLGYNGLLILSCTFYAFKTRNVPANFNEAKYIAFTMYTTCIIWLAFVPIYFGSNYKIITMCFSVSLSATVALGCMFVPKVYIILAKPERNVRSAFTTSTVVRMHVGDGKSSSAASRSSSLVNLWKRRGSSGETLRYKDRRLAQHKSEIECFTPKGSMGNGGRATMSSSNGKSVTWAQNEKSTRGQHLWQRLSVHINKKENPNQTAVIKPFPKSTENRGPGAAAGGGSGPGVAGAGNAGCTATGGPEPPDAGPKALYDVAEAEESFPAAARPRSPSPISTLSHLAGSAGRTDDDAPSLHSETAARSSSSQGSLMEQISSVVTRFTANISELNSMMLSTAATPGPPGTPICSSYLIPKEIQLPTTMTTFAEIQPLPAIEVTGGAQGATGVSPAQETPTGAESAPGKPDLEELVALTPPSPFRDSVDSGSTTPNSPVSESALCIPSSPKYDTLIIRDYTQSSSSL

[3] = target: Metabotropic glutamate receptor 5 (Homo sapiens, UniProt P41594); assay: Antagonist activity against mGluR5 expressed in CHO cells assessed as inhibition of agonist-induced phosphoinositide hydrolysis; format: functional, cell-based
Chain of Metabotropic glutamate receptor 5 (Homo sapiens, UniProt P41594) (P41594 whole entry): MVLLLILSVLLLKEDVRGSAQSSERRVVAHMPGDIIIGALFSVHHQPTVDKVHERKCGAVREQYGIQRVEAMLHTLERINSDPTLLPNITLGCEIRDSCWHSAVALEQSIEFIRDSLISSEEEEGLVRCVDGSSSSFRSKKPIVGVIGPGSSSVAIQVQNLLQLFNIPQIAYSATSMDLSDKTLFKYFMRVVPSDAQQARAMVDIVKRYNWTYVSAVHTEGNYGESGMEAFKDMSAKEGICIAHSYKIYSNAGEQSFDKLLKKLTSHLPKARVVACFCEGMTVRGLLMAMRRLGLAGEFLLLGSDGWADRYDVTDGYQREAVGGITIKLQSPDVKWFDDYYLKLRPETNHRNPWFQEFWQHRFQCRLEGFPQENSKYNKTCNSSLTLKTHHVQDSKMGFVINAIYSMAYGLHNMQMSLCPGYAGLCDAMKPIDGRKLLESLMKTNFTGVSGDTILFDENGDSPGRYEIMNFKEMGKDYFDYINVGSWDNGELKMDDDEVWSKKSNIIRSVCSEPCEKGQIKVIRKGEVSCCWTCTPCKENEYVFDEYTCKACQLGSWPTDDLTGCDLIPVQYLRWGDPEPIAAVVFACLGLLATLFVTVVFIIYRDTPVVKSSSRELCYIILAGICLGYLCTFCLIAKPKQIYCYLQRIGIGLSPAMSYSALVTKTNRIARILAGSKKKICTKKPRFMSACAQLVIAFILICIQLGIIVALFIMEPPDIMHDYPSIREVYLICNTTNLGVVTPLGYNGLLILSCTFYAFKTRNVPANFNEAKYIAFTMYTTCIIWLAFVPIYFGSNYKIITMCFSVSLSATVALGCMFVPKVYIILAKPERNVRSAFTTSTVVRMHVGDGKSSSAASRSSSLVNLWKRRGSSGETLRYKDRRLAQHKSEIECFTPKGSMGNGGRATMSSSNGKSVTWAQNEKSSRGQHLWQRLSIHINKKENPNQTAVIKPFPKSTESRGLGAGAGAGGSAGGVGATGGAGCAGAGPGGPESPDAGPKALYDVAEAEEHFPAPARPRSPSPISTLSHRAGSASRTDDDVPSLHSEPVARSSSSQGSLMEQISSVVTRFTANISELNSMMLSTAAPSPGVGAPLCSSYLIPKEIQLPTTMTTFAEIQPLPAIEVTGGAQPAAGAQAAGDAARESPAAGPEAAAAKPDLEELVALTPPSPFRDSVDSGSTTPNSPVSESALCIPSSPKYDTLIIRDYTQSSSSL

[4] = target: Metabotropic glutamate receptor 5 (Rattus norvegicus) (UniProt P31424); details: Brain, Membrane, 10 uM

Chain of Metabotropic glutamate receptor 5 (Rattus norvegicus, UniProt P31424) (P31424 whole entry): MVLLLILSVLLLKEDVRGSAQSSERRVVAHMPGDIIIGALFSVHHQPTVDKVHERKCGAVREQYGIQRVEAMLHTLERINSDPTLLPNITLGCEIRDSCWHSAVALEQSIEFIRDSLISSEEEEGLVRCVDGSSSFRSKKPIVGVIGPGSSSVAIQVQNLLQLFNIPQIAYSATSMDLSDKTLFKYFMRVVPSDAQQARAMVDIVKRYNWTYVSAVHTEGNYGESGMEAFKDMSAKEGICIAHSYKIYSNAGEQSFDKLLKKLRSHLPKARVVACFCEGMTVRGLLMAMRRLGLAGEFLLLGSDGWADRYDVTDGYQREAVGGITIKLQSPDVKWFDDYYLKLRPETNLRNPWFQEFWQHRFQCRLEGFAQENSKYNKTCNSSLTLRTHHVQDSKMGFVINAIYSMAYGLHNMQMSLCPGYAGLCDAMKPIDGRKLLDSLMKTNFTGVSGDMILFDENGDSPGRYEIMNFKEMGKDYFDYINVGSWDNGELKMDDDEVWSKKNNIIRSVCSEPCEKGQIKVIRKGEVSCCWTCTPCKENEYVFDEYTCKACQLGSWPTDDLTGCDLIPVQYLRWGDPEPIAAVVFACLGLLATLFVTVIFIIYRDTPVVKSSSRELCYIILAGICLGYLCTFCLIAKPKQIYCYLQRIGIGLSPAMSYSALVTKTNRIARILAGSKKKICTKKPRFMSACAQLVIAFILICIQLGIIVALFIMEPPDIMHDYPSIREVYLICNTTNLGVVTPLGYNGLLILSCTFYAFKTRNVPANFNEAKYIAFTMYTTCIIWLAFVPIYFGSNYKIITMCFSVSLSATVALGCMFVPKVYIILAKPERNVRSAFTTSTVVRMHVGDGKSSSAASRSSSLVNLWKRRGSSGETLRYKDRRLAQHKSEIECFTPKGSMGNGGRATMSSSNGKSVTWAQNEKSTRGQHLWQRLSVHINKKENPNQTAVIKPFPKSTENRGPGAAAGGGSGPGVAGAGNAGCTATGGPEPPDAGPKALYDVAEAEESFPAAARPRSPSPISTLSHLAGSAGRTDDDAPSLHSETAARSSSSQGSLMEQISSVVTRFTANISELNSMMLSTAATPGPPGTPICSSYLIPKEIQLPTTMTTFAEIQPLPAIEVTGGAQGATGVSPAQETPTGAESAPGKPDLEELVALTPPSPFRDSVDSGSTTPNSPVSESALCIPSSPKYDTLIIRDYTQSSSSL

Structure (SMILES)	IC50 [1] [µM]	Activity [2]	further results
Cc1cccc(NC(=O)c2cccc3ccccc23)n1	62.8		
Cc1cccc(NC(=O)c2cccnc2)n1		inactive	
Cc1cccc(NC(=O)c2cccc(/C=C/c3ccccc3)c2)n1		inactive	
Cc1cccc(NC(=O)c2cccc(Oc3ccccc3)c2)n1	57		
O=C(Nc1cccc(Cl)n1)c1cccc(Cl)c1	1.53		IC50 [3]: 12.7 µM
Cc1cccc(NC(=O)C2CCCN(Cc3ccccc3)C2)n1 (centres undefined)			inhibition [2]: 14%
Cc1cccc(NC(=O)c2cccc(Cl)c2)n1	1.73		inhibition [4]: 66%
Cc1csc(NC(=O)c2ccccc2)n1	65		
Cc1cccc(NC(=O)c2cccc(OCCc3ccccc3)c2)n1	23.6		
Cc1cccc(NC(=O)c2cccc(OS(C)(=O)=O)c2)n1	83.6		
Cc1cccc(NC(=O)c2ccccc2)n1	35		
COc1cccc(C(=O)Nc2cccc(C)n2)c1	9.76		IC50 [3]: 46 µM
Cc1ccc(O)c(/N=N/c2ccccc2)n1	1.17		
Cc1cccc(NC(=O)c2cccc(I)c2)n1	1.08		IC50 [3]: 10.8 µM
O=C(Nc1ccccn1)c1ccccc1	95.4		
Cc1cccc(NC(=O)c2cccc(C(F)(F)F)c2)n1	18.7		
Cc1cccc(NC(=O)c2ccccc2Cl)n1		inactive	
Cc1csc(NC(=O)c2cccnc2)n1		inactive	

Structure (SMILES)	IC50 [1] [µM]	Activity [2]	further results
Cc1cccc(/C=C/c2ccccc2)n1	1.08		
Cc1cccc(CNc2ccccc2)n1		inactive	
Cc1cccc(NC(=O)C2CCCN(Cc3cccc(Cl)c3)C2)n1 (centres undefined)			inhibition [2]: 31%
COc1cccc(C(=O)Nc2nc(C)cs2)c1	9.1		
Cc1ccc(S(=O)(=O)N2CCCC(C(=O)Nc3cccc(C)n3)C2)cc1 (centres undefined)			inhibition [2]: 31%
Cc1cccc(NC(=O)c2ccc3ccccc3c2)n1		inactive	
Cc1cccc(NC(=O)c2cccc(OCc3ccccc3)c2)n1	33		
Cc1cccc(NC(=O)c2cccc(S(C)(=O)=O)c2)n1		inactive	
Cc1cccc(NC(=O)c2cccc(-c3ccccc3)c2)n1	7.3		IC50 [3]: 18.3 µM
Cc1cccc(NCc2ccccc2)n1		inactive	
Cc1cccc(NC(=O)c2cccc(Br)c2)n1	0.65		IC50 [3]: 5.48 µM
Cc1cccc(NC(=O)c2ccc(Cl)cc2)n1		inactive	
Cc1cccc(C(=O)Nc2cccc(C)n2)c1	1.84		IC50 [3]: 5.9 µM
Cc1cccc(NC(=O)C2CCCN(C)C2)n1 (centres undefined)		inactive	
Cc1cccc(NC(=O)c2cccc(C#N)c2)n1	0.33		IC50 [3]: 5.33 µM
Cc1csc(NC(=O)c2cccc(Cl)c2)n1	5.49		IC50 [3]: 15 µM
Cc1ccc(S(=O)(=O)Nc2cccc(C)n2)cc1		inactive	
